From ChEMBL document CHEMBL5303300, “EUbOPEN Chemogenomics Library - Multiplex” (2023)
Values joined by “and” are separate entries in the source; they are usually repeats but may differ in a detail not shown here. Equal values may be shown once.

System: HEK-293T
Assay: Multiplex assay against HEK293T
Type: toxicity, cell-based
Details: human, number of replicates 2
In short: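 Four dyes were applied at seeding to live cells: Hoechst33342, BioTracker Green Microtubule Cytoskeleton Dye, MitoTracker Red and Annexin V Alexa Fluor 680. Imaging after compound addition used a CQ1 microscope at 37°C and 5% CO2. CellPathfinder machine-learning gating then sorted cells into Hoechst high-intensity objects or normal cells, normal cells into healthy, pyknosed or fragmented nuclei, and pyknosed cells into mitotic or apoptotic, with tubulin, mitochondrial-mass and membrane-permeability phenotypes given as per cents of healthy-nucleus cells.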

[1] = 12 h, 1 µM, compound concentration 1 uM
[2] = 12 h, 10 µM, compound concentration 10 uM
[3] = 24 h, 1 µM, compound concentration 1 uM
[4] = 24 h, 10 µM, compound concentration 10 uM
[5] = 48 h, 1 µM, compound concentration 1 uM
[6] = 48 h, 10 µM, compound concentration 10 uM

`Cn1cc(-n2cnc3c(NCc4nc5cc(Cl)c(Cl)cc5[nH]4)nc(N4CCOCC4)nc32)cn1` was tested, and the “Population Apoptotic (%)” value [1] was 69% and 59%, the “Population Fragmented Nuclei (%)” value [1] was 3% and 5% and the “Population Healthy Nuclei (%)” value [1] was 76% and 75%. For the same compound, the “Population Hoechst High Intensity Objects (%)” value [1] was 16% and 17%, the “Population Membrane Permeable-Phenotype (%)” value [1] was 3% and 1% and the “Population Mitochondria Different-Phenotype (%)” value [1] was 65% and 66%. The “Population Mitotic Cells (%)” value [1] was 30% and 40%, the “Population Normal (%)” value [1] was 83% and 82% and the “Population Pyknosed Nuclei (%)” value [1] was 20% and 19%. For the same compound, the “Population Tubulin-Different-Phenotype (%)” value [1] was 83% and 84%, the “Total Cell Count” value [1] was 293 and 335 and the “Population Apoptotic (%)” value [2] was 71% and 65%. For the same compound, the “Population Fragmented Nuclei (%)” value [2] was 4% and 2%, the “Population Healthy Nuclei (%)” value [2] was 78% and 76% and the “Population Hoechst High Intensity Objects (%)” value [2] was 18% and 12%. The “Population Membrane Permeable-Phenotype (%)” value [2] was 1% and 2%, the “Population Mitochondria Different-Phenotype (%)” value [2] was 77% and 73% and the “Population Mitotic Cells (%)” value [2] was 28% and 34%. The “Population Normal (%)” value [2] was 81% and 87%, the “Population Pyknosed Nuclei (%)” value [2] was 16% and 20% and the “Population Tubulin-Different-Phenotype (%)” value [2] was 95% and 96%. The “Total Cell Count” value [2] was 262 and 266, the “Population Apoptotic (%)” value [3] was 72% and 66% and the “Population Fragmented Nuclei (%)” value [3] was 2% and 4%. The “Population Healthy Nuclei (%)” value [3] was 72% and 74%, the “Population Hoechst High Intensity Objects (%)” value [3] was 25% and 27% and the “Population Membrane Permeable-Phenotype (%)” value [3] was 3% and 0%. For the same compound, the “Population Mitochondria Different-Phenotype (%)” value [3] was 75% and 82%, the “Population Mitotic Cells (%)” value [3] was 27% and 33% and the “Population Normal (%)” value [3] was 74% and 72%. For the same compound, the “Population Pyknosed Nuclei (%)” value [3] was 25% and 20%, the “Population Tubulin-Different-Phenotype (%)” value [3] was 78% and 89% and the “Total Cell Count” value [3] was 256 and 257. The “Population Apoptotic (%)” value [4] was 69% and 85%, the “Population Fragmented Nuclei (%)” value [4] was 2% and 5% and the “Population Healthy Nuclei (%)” value [4] was 81% and 80%. The “Population Hoechst High Intensity Objects (%)” value [4] was 21% and 11%, the “Population Membrane Permeable-Phenotype (%)” value [4] was 2% and 0% and the “Population Mitochondria Different-Phenotype (%)” value [4] was 87% and 88%. The “Population Mitotic Cells (%)” value [4] was 30% and 14%, the “Population Normal (%)” value [4] was 78% and 88% and the “Population Pyknosed Nuclei (%)” value [4] was 15% and 13%. The “Population Tubulin-Different-Phenotype (%)” value [4] was 92% and 95%, the “Total Cell Count” value [4] was 217 and the “Population Apoptotic (%)” value [5] was 69% and 62%. For the same compound, the “Population Fragmented Nuclei (%)” value [5] was 7% and 6%, the “Population Healthy Nuclei (%)” value [5] was 69% and 74% and the “Population Hoechst High Intensity Objects (%)” value [5] was 20% and 29%. For the same compound, the “Population Membrane Permeable-Phenotype (%)” value [5] was 5% and 1%, the “Population Mitochondria Different-Phenotype (%)” value [5] was 66% and 78% and the “Population Mitotic Cells (%)” value [5] was 30% and 37%. The “Population Normal (%)” value [5] was 79% and 70%, the “Population Pyknosed Nuclei (%)” value [5] was 22% and 19% and the “Population Tubulin-Different-Phenotype (%)” value [5] was 75% and 87%. For the same compound, the “Total Cell Count” value [5] was 308 and 317, the “Population Apoptotic (%)” value [6] was 70% and 84% and the “Population Fragmented Nuclei (%)” value [6] was 5%. For the same compound, the “Population Healthy Nuclei (%)” value [6] was 78% and 70%, the “Population Hoechst High Intensity Objects (%)” value [6] was 17% and 11% and the “Population Membrane Permeable-Phenotype (%)” value [6] was 1% and 2%. The “Population Mitochondria Different-Phenotype (%)” value [6] was 89% and 87%, the “Population Mitotic Cells (%)” value [6] was 29% and 16% and the “Population Normal (%)” value [6] was 82% and 88%. For the same compound, the “Population Pyknosed Nuclei (%)” value [6] was 16% and 23%, the “Population Tubulin-Different-Phenotype (%)” value [6] was 94% and 93% and the “Total Cell Count” value [6] was 275 and 237.
In the case of `CCCN(CCc1cccs1)[C@H]1CCc2c(O)cccc2C1` [ROTIGOTINE], the “Population Apoptotic (%)” value [1] is reported as 43% and 35%, the “Population Fragmented Nuclei (%)” value [1] is reported as 3% and 1% and the “Population Healthy Nuclei (%)” value [1] is reported as 83% and 85%. For the same compound, the “Population Hoechst High Intensity Objects (%)” value [1] was 9% and 5%, the “Population Membrane Permeable-Phenotype (%)” value [1] was 1% and 2% and the “Population Mitochondria Different-Phenotype (%)” value [1] was 13% and 14%. The “Population Mitotic Cells (%)” value [1] was 56% and 64%, the “Population Normal (%)” value [1] was 90% and 94% and the “Population Pyknosed Nuclei (%)” value [1] was 12%. The “Population Tubulin-Different-Phenotype (%)” value [1] was 50% and 48%, the “Total Cell Count” value [1] was 619 and 758 and the “Population Apoptotic (%)” value [2] was 39% and 66%. The “Population Fragmented Nuclei (%)” value [2] was 3% and 2%, the “Population Healthy Nuclei (%)” value [2] was 88% and the “Population Hoechst High Intensity Objects (%)” value [2] was 8% and 5%. For the same compound, the “Population Membrane Permeable-Phenotype (%)” value [2] was 4% and 2%, the “Population Mitochondria Different-Phenotype (%)” value [2] was 13% and 17% and the “Population Mitotic Cells (%)” value [2] was 60% and 33%. The “Population Normal (%)” value [2] was 91% and 94%, the “Population Pyknosed Nuclei (%)” value [2] was 7% and 8% and the “Population Tubulin-Different-Phenotype (%)” value [2] was 66% and 65%. The “Total Cell Count” value [2] was 592 and 535, the “Population Apoptotic (%)” value [3] was 20% and 41% and the “Population Fragmented Nuclei (%)” value [3] was 6% and 5%. The “Population Healthy Nuclei (%)” value [3] was 89% and 88%, the “Population Hoechst High Intensity Objects (%)” value [3] was 8% and the “Population Membrane Permeable-Phenotype (%)” value [3] was 2%. For the same compound, the “Population Mitochondria Different-Phenotype (%)” value [3] was 3%, the “Population Mitotic Cells (%)” value [3] was 80% and 58% and the “Population Normal (%)” value [3] was 91%. For the same compound, the “Population Pyknosed Nuclei (%)” value [3] was 3% and 6%, the “Population Tubulin-Different-Phenotype (%)” value [3] was 30% and 32% and the “Total Cell Count” value [3] was 1198 and 930. The “Population Apoptotic (%)” value [4] was 25% and 32%, the “Population Fragmented Nuclei (%)” value [4] was 5% and 7% and the “Population Healthy Nuclei (%)” value [4] was 89% and 86%. The “Population Hoechst High Intensity Objects (%)” value [4] was 8% and 9%, the “Population Membrane Permeable-Phenotype (%)” value [4] was 2% and 4% and the “Population Mitochondria Different-Phenotype (%)” value [4] was 9% and 5%. The “Population Mitotic Cells (%)” value [4] was 74% and 67%, the “Population Normal (%)” value [4] was 91% and 90% and the “Population Pyknosed Nuclei (%)” value [4] was 5%. The “Population Tubulin-Different-Phenotype (%)” value [4] was 50% and 47%, the “Total Cell Count” value [4] was 859 and 863 and the “Population Apoptotic (%)” value [5] was 5% and 13%. The “Population Fragmented Nuclei (%)” value [5] was 18% and 11%, the “Population Healthy Nuclei (%)” value [5] was 79% and 85% and the “Population Hoechst High Intensity Objects (%)” value [5] was 9% and 10%. The “Population Membrane Permeable-Phenotype (%)” value [5] was 5% and 3%, the “Population Mitochondria Different-Phenotype (%)” value [5] was 0% and the “Population Mitotic Cells (%)” value [5] was 94% and 86%. For the same compound, the “Population Normal (%)” value [5] was 90% and 89%, the “Population Pyknosed Nuclei (%)” value [5] was 2% and the “Population Tubulin-Different-Phenotype (%)” value [5] was 11% and 17%. The “Total Cell Count” value [5] was 3231 and 2107, the “Population Fragmented Nuclei (%)” value [6] was 22% and 16% and the “Population Healthy Nuclei (%)” value [6] was 76% and 81%. For the same compound, the “Population Hoechst High Intensity Objects (%)” value [6] was 9% and 8%, the “Population Membrane Permeable-Phenotype (%)” value [6] was 7% and 6% and the “Population Mitochondria Different-Phenotype (%)” value [6] was 0% and 1%. The “Population Mitotic Cells (%)” value [6] was 83% and 95%, the “Population Normal (%)” value [6] was 90% and 91% and the “Population Pyknosed Nuclei (%)” value [6] was 1% and 2%. For the same compound, the “Population Tubulin-Different-Phenotype (%)” value [6] was 22% and 24% and the “Total Cell Count” value [6] was 2378 and 2001.
In the case of `CS(=O)(=O)c1ccc(C(=O)Nc2cccc(COc3ccc(Br)cc3CN3CC[C@@H](O)C3)c2)c(Cl)c1.O=CO`, the “Population Apoptotic (%)” value [1] is reported as 57% and 47%, the “Population Healthy Nuclei (%)” value [1] is reported as 78% and 79% and the “Population Mitotic Cells (%)” value [1] is reported as 42% and 52%. For the same compound, the “Total Cell Count” value [1] was 501 and 560, the “Population Apoptotic (%)” value [2] was 44% and 57% and the “Population Healthy Nuclei (%)” value [2] was 87% and 85%. The “Population Mitotic Cells (%)” value [2] was 55% and 42%, the “Total Cell Count” value [2] was 619 and 489 and the “Population Apoptotic (%)” value [3] was 54% and 48%. For the same compound, the “Population Healthy Nuclei (%)” value [3] was 84% and 83%, the “Population Mitotic Cells (%)” value [3] was 45% and 51% and the “Total Cell Count” value [3] was 735 and 812. The “Population Apoptotic (%)” value [4] was 50% and 66%, the “Population Healthy Nuclei (%)” value [4] was 85% and 84% and the “Population Mitotic Cells (%)” value [4] was 50% and 33%. For the same compound, the “Total Cell Count” value [4] was 658 and 521, the “Population Apoptotic (%)” value [5] was 30% and 25% and the “Population Healthy Nuclei (%)” value [5] was 85%. For the same compound, the “Population Mitotic Cells (%)” value [5] was 69% and 75%, the “Total Cell Count” value [5] was 1702 and 1674 and the “Population Apoptotic (%)” value [6] was 40% and 59%. The “Population Healthy Nuclei (%)” value [6] was 85%, the “Population Mitotic Cells (%)” value [6] was 60% and 40% and the “Total Cell Count” value [6] was 998 and 697.
